Measurements: ChEMBL document CHEMBL1148788 (J Med Chem, 2007)
Where “and” joins values, the source holds several entries; their conditions need not be identical. Equal entries are not always repeated. Calls of active or inactive are those of the source. The rule behind the calls is not given here.

Tests used:
[1] = Displacement of [3H]methyllycaconitine from chimeric alpha-7nAChR K145R mutant /5HT3A receptor in tsA201 cells; assay type: cell-based, Homo sapiens
How it was run: (§1)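 tsA-201 cells transiently transfected with 4 µg WT or mutant α7/5-HT3A chimera and assayed 2 days later. Membranes washed twice at 50000g in 50 mM Tris-HCl pH 7.2. Incubated with 0.5 nM [3H]MLA and compound for 2.5 h at room temperature with shaking; nonspecific binding with 5 mM (S)-nicotine. PEI-soaked GF/C filtration, scintillation counting. Ki derived; duplicate, 3–7 experiments.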

[2] = Displacement of [3H]methyllycaconitine from chimeric alpha-7nAChR N107A mutant/5HT3A receptor in tsA201 cells; assay type: cell-based, Homo sapiens; how it was run: as §1
[3] = Displacement of [3H]methyllycaconitine from chimeric alpha-7nAChR W55A mutant /5HT3A receptor in tsA201 cells; assay type: cell-based, Homo sapiens; how it was run: as §1
[4] = molecular target: T1, 5-hydroxytryptamine receptor 3A (Homo sapiens, UniProt P46098); experiment: Displacement of [3H]GR65630 from human 5HT3A receptor in HEK293 cells; assay type: cell-based
T1 sequence (P46098 whole entry): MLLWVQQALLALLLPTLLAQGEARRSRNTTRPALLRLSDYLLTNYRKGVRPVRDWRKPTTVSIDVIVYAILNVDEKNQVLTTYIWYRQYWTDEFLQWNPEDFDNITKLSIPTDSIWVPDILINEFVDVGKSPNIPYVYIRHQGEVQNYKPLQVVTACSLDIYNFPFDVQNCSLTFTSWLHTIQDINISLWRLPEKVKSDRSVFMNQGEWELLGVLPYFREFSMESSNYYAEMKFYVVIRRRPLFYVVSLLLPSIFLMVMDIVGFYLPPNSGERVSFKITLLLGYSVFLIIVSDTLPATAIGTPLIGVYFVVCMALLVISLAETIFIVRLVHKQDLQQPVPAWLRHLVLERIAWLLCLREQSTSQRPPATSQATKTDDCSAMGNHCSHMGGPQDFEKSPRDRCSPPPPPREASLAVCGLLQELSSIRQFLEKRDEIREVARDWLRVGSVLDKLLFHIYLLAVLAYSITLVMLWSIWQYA

[5] = Displacement of [3H]methyllycaconitine from chimeric alpha7nAChR K145A mutant/5HT3A receptor in tsA201 cells; assay type: cell-based, Homo sapiens; how it was run: as §1
[6] = molecular target: T2, Neuronal acetylcholine receptor subunit alpha-7 (Homo sapiens, UniProt P36544)
Target sequence in this assay (P36544 whole entry): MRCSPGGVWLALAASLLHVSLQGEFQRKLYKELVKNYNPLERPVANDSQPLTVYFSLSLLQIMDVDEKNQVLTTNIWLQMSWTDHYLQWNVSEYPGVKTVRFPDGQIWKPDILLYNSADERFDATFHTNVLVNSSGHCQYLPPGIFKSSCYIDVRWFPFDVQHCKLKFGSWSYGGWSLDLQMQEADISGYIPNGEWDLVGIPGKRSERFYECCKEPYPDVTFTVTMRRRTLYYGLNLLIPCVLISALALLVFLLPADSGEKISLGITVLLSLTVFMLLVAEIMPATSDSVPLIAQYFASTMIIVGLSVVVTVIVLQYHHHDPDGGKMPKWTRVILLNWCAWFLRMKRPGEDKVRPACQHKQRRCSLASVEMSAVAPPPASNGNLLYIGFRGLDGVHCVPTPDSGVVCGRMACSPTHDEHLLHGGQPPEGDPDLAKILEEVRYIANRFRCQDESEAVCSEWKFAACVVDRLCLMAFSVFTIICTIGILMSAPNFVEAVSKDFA

[7] = Displacement of [3H]methyllycaconitine from chimeric alpha-7nAChR Y195F mutant/5HT3A receptor in tsA201 cells; assay type: cell-based, Homo sapiens; how it was run: as §1
[8] = Displacement of [3H]methyllycaconitine from chimeric alpha-7nAChR S148A mutant /5HT3A receptor in tsA201 cells; assay type: cell-based, Homo sapiens; how it was run: as §1
[9] = Antagonist activity at human alpha-7 nAChR Y195A mutant coexpressed with human Ric3 in tsA201 cells by FMP assay; assay type: functional, cell-based
[10] = molecular target: T1, 5-hydroxytryptamine receptor 3A; experiment: Antagonist activity at human 5HT3A receptor expressed in HEK293 cells by FMP assay; assay type: functional, cell-based; details: read-out: IC50
[11] = system: tsA201; experiment: Displacement of [3H]methyllycaconitine from chimeric alpha-7nAChR W55A/Y195A mutant /5HT3A receptor in tsA201 cells; assay type: cell-based; details: Homo sapiens; how it was run: as §1
[12] = Antagonist activity at human alpha-7 nAChR Y188A mutant coexpressed with human Ric3 in tsA201 cells by FMP assay; assay type: functional, cell-based
[13] = system: tsA201; experiment: Displacement of [3H]methyllycaconitine from chimeric alpha-7nAChR W149A mutant/5HT3A receptor in tsA201 cells; assay type: cell-based; details: Homo sapiens; how it was run: as §1
[14] = Displacement of [3H]methyllycaconitine from chimeric alpha-7nAChR Y168A mutant/5HT3A receptor in tsA201 cells; assay type: cell-based, Homo sapiens; how it was run: as §1
[15] = Antagonist activity at human alpha7 nAChR W149Y mutant co-expressed with human Ric3 in tsA201 cells by FMP assay; assay type: functional, cell-based
[16] = Displacement of [3H]methyllycaconitine from chimeric alpha7nAChR W55Y mutant/5HT3A receptor in tsA201 cells; assay type: cell-based, Homo sapiens; how it was run: as §1
[17] = Displacement of [3H]methyllycaconitine from chimeric alpha7nAChR Y195A mutant/5HT3A receptor in tsA201 cells; assay type: cell-based, Homo sapiens; how it was run: as §1
[18] = molecular target: T3, Neuronal acetylcholine receptor; alpha3/beta4 (Rattus norvegicus, UniProt P04757+P12392); experiment: Antagonist activity at rat alpha3beta4 nAChR expressed in HEK293 cells by FMP assay; assay type: functional, cell-based, Homo sapiens; details: read-out: IC50
[19] = molecular target: T2, Neuronal acetylcholine receptor subunit alpha-7; experiment: Displacement of [3H]methyllycaconitine from alpha7 nAChR in tsA201 cells co-expressed with Ric3; assay type: cell-based
Target sequence in this assay (P36544 whole entry): as above

[20] = Displacement of [3H]methyllycaconitine from chimeric alpha-7nAChR S150A mutant/5HT3A receptor in tsA201 cells; assay type: cell-based, Homo sapiens; how it was run: as §1
[21] = system: tsA201; experiment: Displacement of [3H]methyllycaconitine from chimeric alpha-7nAChR W149Y mutant/5HT3A receptor W149Y mutant in tsA201 cells; assay type: cell-based; details: Homo sapiens; how it was run: as §1
[22] = molecular target: Neuronal acetylcholine receptor; alpha4/beta4 (Rattus norvegicus, UniProt P09483+P12392); experiment: Displacement of [3H]epibatidine from recombinant rat alpha-4-beta-4 nAChr in HEK293 cell line; assay type: cell-based
[23] = Antagonist activity at human alpha7nAChR Y93A mutant co-expressed with human Ric3 in tsA201 cells by FMP assay; assay type: functional, cell-based
[24] = system: tsA201; experiment: Displacement of [3H]methyllycaconitine from chimeric alpha-7nAChR Y188A mutant/5-HT3A receptor in tsA201 cells; assay type: cell-based; details: Homo sapiens; how it was run: as §1
[25] = molecular target: Neuronal acetylcholine receptor; alpha4/beta2 (Rattus norvegicus, UniProt P09483+P12390); experiment: Displacement of [3H]epibatidine from rat recombinant alpha-4-beta-2 nAChR in HEK293 cell line; assay type: cell-based
[26] = molecular target: T3, Neuronal acetylcholine receptor; alpha3/beta4; experiment: Displacement of [3H]epibatidine from recombinant rat alpha-3-beta-4 nAChr in HEK293 cell line; assay type: cell-based
[27] = molecular target: T2, Neuronal acetylcholine receptor subunit alpha-7; experiment: Displacement of [3H]methyllycaconitine from human alpha-7 in tsA201 cells coexpressed with 5HT3A receptor; assay type: cell-based
Target sequence in this assay (P36544 whole entry): as above

[28] = cells; assay type: functional, cell-based; details: Homo sapiens, HEK293
[29] = molecular target: T4, Glycine receptor subunit alpha-1 (Homo sapiens, UniProt P23415); experiment: Antagonist activity at human glycine alpha-1 receptor in HEK293 cells by FMP assay; assay type: functional, cell-based
T4 sequence (P23415 whole entry): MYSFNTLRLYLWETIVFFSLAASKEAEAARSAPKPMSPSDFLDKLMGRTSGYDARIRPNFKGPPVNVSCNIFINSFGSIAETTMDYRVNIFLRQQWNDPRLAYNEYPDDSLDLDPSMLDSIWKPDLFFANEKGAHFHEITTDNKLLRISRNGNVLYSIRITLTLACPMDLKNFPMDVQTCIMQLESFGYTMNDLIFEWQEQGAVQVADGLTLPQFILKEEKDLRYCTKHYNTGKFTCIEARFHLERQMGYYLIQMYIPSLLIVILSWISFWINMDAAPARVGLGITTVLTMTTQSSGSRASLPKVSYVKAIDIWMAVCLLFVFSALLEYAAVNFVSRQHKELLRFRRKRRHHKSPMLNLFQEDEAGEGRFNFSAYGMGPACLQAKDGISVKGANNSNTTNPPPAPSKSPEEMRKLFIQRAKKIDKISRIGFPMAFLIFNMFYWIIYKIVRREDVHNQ

[30] = system: tsA201; experiment: Displacement of [3H]methyllycaconitine from chimeric alpha-7nAChR Y93A mutant/5HT3A receptor in tsA201 cells; assay type: cell-based; details: Homo sapiens; how it was run: as §1
[31] = Displacement of [3H]methyllycaconitine from chimeric alpha-7nAChR D197A mutant/5HT3A receptor in tsA201 cells; assay type: cell-based, Homo sapiens; how it was run: as §1
[32] = molecular target: T2, Neuronal acetylcholine receptor subunit alpha-7; experiment: Displacement of [3H]methyllycaconitine from chimeric alpha7nAChR/5HT3A in tsA201 cells; assay type: cell-based
Target sequence in this assay (P36544 23-502 limits assumed): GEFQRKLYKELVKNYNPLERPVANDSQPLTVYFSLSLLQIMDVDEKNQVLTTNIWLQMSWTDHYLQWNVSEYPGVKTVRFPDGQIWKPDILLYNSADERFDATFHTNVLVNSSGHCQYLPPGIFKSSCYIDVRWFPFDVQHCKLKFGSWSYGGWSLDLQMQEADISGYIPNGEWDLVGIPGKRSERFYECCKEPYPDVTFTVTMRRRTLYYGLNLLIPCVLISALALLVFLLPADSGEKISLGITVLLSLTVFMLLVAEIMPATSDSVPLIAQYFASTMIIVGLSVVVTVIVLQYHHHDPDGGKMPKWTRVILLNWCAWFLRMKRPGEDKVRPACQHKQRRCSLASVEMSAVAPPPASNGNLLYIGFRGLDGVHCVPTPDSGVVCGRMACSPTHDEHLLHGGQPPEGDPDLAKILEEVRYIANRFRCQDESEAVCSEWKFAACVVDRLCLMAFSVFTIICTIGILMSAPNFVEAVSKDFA

[33] = Displacement of [3H]methyllycaconitine from chimeric alpha7nAChR R79A mutant/5HT3A receptor R79A mutant in tsA201 cells; assay type: cell-based, Homo sapiens; how it was run: as §1
[34] = molecular target: T2, Neuronal acetylcholine receptor subunit alpha-7; experiment: Antagonist activity at human alpha-7 nAChR in tsA201 cells coexpressed with Ric3 by FMP assay; assay type: functional, cell-based
Target sequence in this assay (P36544 whole entry): as the sequence (P36544 whole entry) above

Sequence of Neuronal acetylcholine receptor; alpha4/beta2 (P09483 whole entry): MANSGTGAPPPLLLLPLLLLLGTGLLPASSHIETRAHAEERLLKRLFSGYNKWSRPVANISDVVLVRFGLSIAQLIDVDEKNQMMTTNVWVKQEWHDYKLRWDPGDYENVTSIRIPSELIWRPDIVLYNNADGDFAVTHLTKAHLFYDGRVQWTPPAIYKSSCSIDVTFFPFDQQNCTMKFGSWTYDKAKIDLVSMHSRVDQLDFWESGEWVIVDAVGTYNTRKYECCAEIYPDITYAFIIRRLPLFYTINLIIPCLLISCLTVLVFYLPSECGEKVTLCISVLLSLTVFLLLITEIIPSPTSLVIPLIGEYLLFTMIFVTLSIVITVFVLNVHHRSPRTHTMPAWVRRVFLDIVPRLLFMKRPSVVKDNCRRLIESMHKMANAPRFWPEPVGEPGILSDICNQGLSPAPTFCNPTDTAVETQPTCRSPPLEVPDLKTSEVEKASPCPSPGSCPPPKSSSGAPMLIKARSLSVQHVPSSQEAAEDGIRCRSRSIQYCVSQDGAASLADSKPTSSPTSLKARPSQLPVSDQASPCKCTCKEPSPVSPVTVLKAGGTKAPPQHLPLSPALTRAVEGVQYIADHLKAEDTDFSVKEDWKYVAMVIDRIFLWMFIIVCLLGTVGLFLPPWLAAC
Sequence of Neuronal acetylcholine receptor; alpha4/beta2 (P12390 whole entry): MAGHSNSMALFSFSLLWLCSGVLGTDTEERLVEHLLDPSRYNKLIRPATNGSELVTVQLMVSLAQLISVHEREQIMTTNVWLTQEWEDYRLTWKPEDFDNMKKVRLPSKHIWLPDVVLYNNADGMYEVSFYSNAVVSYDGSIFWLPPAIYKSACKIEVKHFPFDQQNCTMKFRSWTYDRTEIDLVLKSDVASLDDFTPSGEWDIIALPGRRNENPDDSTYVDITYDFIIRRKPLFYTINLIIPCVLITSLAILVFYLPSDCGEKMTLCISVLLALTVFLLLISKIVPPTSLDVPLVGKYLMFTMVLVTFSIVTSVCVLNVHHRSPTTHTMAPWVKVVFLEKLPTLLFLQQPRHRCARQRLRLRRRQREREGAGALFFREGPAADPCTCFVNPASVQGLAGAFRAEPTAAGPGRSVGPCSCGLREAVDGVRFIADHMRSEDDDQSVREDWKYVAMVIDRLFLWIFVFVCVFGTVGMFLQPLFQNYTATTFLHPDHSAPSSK
Sequence of Neuronal acetylcholine receptor; alpha4/beta4 (P09483 whole entry): as the sequence (P09483 whole entry) above
Sequence of Neuronal acetylcholine receptor; alpha4/beta4 (P12392 whole entry): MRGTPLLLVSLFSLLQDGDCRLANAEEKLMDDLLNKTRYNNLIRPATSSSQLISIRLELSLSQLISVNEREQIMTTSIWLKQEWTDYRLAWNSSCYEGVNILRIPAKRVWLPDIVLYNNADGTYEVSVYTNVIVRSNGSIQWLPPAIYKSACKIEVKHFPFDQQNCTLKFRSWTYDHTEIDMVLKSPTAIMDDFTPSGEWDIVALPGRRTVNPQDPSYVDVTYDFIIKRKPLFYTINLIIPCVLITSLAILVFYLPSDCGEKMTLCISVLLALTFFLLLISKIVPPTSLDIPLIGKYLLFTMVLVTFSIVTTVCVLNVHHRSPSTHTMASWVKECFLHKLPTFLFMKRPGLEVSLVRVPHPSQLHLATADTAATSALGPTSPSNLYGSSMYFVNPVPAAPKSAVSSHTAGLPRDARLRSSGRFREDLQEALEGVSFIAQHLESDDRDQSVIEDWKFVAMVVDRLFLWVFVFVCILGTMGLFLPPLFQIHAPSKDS
T3 sequence (P04757 whole entry): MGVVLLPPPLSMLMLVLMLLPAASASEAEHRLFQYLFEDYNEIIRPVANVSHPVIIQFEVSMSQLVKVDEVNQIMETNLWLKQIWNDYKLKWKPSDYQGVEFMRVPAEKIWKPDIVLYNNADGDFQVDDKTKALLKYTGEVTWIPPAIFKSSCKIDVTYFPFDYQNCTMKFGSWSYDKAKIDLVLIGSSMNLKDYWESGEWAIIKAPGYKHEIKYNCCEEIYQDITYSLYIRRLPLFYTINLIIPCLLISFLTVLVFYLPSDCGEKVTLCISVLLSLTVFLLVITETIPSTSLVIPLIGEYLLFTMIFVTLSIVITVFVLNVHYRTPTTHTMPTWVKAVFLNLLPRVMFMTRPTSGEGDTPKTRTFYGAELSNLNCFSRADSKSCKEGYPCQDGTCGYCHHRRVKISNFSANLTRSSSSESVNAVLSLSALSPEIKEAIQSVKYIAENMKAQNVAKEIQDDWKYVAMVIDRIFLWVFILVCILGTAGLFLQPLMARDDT
T3 sequence (P12392 whole entry): as the sequence (P12392 whole entry) above

`C1=CC([N+]23CC[C@@H]4[C@@H]5[C@@H]6[C@@H](OCC=C(C2)[C@@H]6C[C@@H]43)N2c3ccccc3[C@@]34CC[N+]6(C7C=CCCC7)CC7=CCO[C@H]([C@@H]([C@H]23)[C@H]7C[C@@H]46)N5c2ccccc2)CCC1.[Br-].[Br-]` (stereo partly drawn) gave a Ki [1] of 0.66 µM, a pKi [1] of 6.18 and a Ki [2] of 0.724 µM. For the same compound, the pKi [2] was 6.14, the Ki [3] was 1.2 µM and the pKi [3] was 5.93. For the same compound, the Ki [4] was 2.7 µM, the Ki [5] was 0.32 µM and the pKi [5] was 6.5. For the same compound, the IC50 [6] was 3 µM and 2.95 µM, the Ki [7] was 1.3 µM and the pKi [7] was 5.89. The Ki [8] was 0.4 µM, the pKi [8] was 6.4 and the IC50 ([9]; read-out: IC50) was 3.3 µM. For the same compound, the IC50 ([9]; read-out: pIC50 (converted)) was 3.31 µM, the IC50 [10] was 4.4 µM and the Activity [11] was “inactive”. The IC50 ([12]; read-out: IC50) was 5.3 µM, the IC50 ([12]; read-out: pIC50 (converted)) was 5.13 µM and the Activity [13] was “inactive”. The Ki [14] was 1.1 µM, the pKi [14] was 5.96 and the IC50 ([15]; read-out: IC50) was 2.9 µM. For the same compound, the IC50 ([15]; read-out: pIC50 (converted)) was 2.88 µM, the Ki [16] was 0.56 µM and the pKi [16] was 6.25. For the same compound, the Ki [17] was 4.9 µM, the pKi [17] was 5.31 and the IC50 [18] was 30 µM. The Ki ([19]; read-out: Ki) was 0.59 µM, the Ki ([19]; read-out: pKi (converted)) was 0.631 µM and the Ki [20] was 0.55 µM. For the same compound, the pKi [20] was 6.26, the Activity [21] was “inactive” and the Ki [22] was over 100 µM. It also gave a pKi ([22]; hek293) of under 4, an IC50 ([23]; read-out: IC50) of 3.7 µM and an IC50 ([23]; read-out: pIC50 (converted)) of 3.72 µM. For the same compound, the Activity [24] was “inactive”, the pKi ([25]; hek293) was under 4 and the Ki ([25]; read-out: Ki) was over 100 µM. For the same compound, the Ki [26] was 30 µM, the Ki ([27]; read-out: Ki) was 0.72 µM and the Ki ([27]; read-out: pKi (converted)) was 0.794 µM. For the same compound, the IC50 ([28]; read-out: IC50) was over 100 µM, the IC50 ([28]; read-out: pIC50 (converted)) was over 100 µM and the IC50 [29] was over 100 µM. The pIC50 ([29]; hek293) was under 4, the Activity [30] was “inactive” and the Ki [31] was 1.5 µM. For the same compound, the pKi [31] was 5.83, the Ki [32] was 0.84 µM and the pKi [32] was 6.07. The Ki [33] was 1.3 µM, the pKi [33] was 5.89 and the IC50 ([34]; read-out: IC50) was 3 µM. For the same compound, the IC50 ([34]; read-out: pIC50 (converted)) was 3.02 µM.
